According to PMC7415516 (Clinical genitourinary cancer, 2020):
Like-named read-outs stand apart in the source and are kept apart here.

Columns and labels:
patients with mCRPC = settings: sequence of ENZ followed by AA, cited from earlier work
patients with CRPC [1] = settings: cited from earlier work; for PSA response rate: treatment naïve patients, daily cumulative doses of 600 mg or greater
CYP17 lyase = settings: cited from earlier work
[2] = Pharmacokinetic analysis, plasma concentrations by LC-MS/MS, noncompartmental; type: in vivo, human; settings: for half-life / Cmax / Tmax / Vd/F: male, human, plasma; for Vd/F: Vz/F
[3] = tested on: patients with mCRPC previously treated with enzalutamide; assay: Toxicity evaluation, adverse events graded by CTCAE version 4.0; type: in vivo, human
How it was run: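 Adverse events in enrolled mCRPC patients were graded per NCI CTCAE v4.0 during oral dosing: twice-daily titration to 450 mg, later 750 mg or 600 mg once daily. A related Grade 3 event held treatment until recovery to Grade 1 or baseline. Investigator-discretion reductions were allowed for low-grade events. Drug was stopped for Grade 4 events, a delay over 6 weeks, or more than 2 reductions.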

[4] = tested on: CRPC cell lines MR49F, MDA-PCA-133, LNCaP; settings: MDA-PCA-133, LNCaP (AR F876L, H874Y, T877A); cited from earlier work
patients with CRPC [5] = settings: phase 1 study, once daily dosing; cited from earlier work
[6] = tested on: enzalutamide-resistant cell lines (e.g. C4–2, C4–2B, MR49C, MR49F); settings: established enzalutamide-resistant cell lines; cited from earlier work
[7] = tested on: patients with mCRPC previously treated with enzalutamide; assay: Phase 2 open label study: PSA response, time to progression, overall survival; type: in vivo, human
How it was run: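 Open-label trial in men aged 18 or older with progressive mCRPC after more than three 28-day enzalutamide cycles, split into pre- and post-docetaxel cohorts. Oral dosing without routine steroids: 150 mg twice daily titrated to 450 mg twice daily, later amended to 750 mg, then 600 mg, once daily. PSA response was a ≥50% drop from baseline at 12 weeks (PCWG2). Radiographic progression by modified RECIST 1.1. Kaplan-Meier time to progression and overall survival.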

[8] = 600 mg oral, C1D1 (n=4), first dose
[9] = 600 mg oral, C2D1 (n=4), steady-state
[10] = 750 mg oral, C1D1 (n=3), first dose
[11] = 750 mg oral, C2D2 (n=l), steady-state
[12] = po, 600 mg, 600 mg oral, C1D1 (n=4), first dose
[13] = po, 600 mg, 600 mg oral, C2D1 (n=4), steady-state
[14] = po, 750 mg, 750 mg oral, C1D1 (n=3), first dose
[15] = po, 750 mg, 750 mg oral, C2D2 (n=l), steady-state
[16] = N = 17, attribution at least possible

In the case of `CC(=O)O[C@H]1CC[C@@]2(C)C(=CC[C@@H]3[C@@H]2CC[C@]2(C)C(c4cccnc4)=CC[C@@H]32)C1` [AA, abiraterone acetate], the PSA response rate (patients with mCRPC; ref 39) is listed as 3% and the PSA response rate (patients with mCRPC; ref 40) is listed as 8%.
In the case of `CC(C)[C@](O)(c1ccc2cc(OC(F)F)c(OC(F)F)cc2c1)c1c[nH]nn1` [Seviteronel], the “PSA declines of 50% or greater” value (patients with CRPC [1]; 450 mg twice daily, patients who had previously received ENZ) is listed as 2 of 7, the response rate (patients with CRPC [1]; pre-treated patients, Phase I study once daily dosing) is listed as 0% and the PSA response rate (patients with CRPC [1]; once daily dosing (N=9)) is listed as 33%. For the same molecule, the PSA response rate (patients with CRPC [1]; twice daily dosing (N=26)) was 11%, the “selectivity towards the CYP17 lyase over hydroxylase” value (CYP17 lyase) was “approximately 10 fold” and the “AUC/D (dose-normalized)” value [2, 8] was 55.1 ± 7.21 mg·h/L/mg. The “Cmax/D (dose-normalized)” value [2, 8] was 6.77 ± 3.20 mg/L/mg, the CL/F ([2]; 600 mg oral, C1D1 (n=4), first dose, Dose/AUCinf) was 18.4 ± 2.50 L/h and the “AUC/D (dose-normalized)” value [2, 9] was 92.3 ± 9.94 mg·h/L/mg. The “Cmax/D (dose-normalized)” value [2, 9] was 7.76 ± 1.93 mg/L/mg, the CL/F ([2]; 600 mg oral, C2D1 (n=4), steady-state, Dose/AUCtau) was 10.9 ± 1.32 L/h and the “AUC/D (dose-normalized)” value [2, 10] was 58.9 ± 2.87 mg·h/L/mg. The “Cmax/D (dose-normalized)” value [2, 10] was 6.82 ± 2.54 mg/L/mg, the CL/F ([2]; 750 mg oral, C1D1 (n=3), first dose, Dose/AUCinf) was 17.0 ± 0.84 L/h and the “AUC/D (dose-normalized)” value [2, 11] was 84.6 mg·h/L/mg. For the same molecule, the “Cmax/D (dose-normalized)” value [2, 11] was 7.53 mg/L/mg, the CL/F ([2]; 750 mg oral, C2D2 (n=l), steady-state, Dose/AUCtau) was 11.8 L/h and the “increase of dose-normalized steady-state AUCτ over first dose AUCINF” value ([2]; 6 patients, p=0.001) was 61%. The “dose-normalized CMAX, mean” value ([2]; Cycle 1) was 6.79 µg/L/mg, the “dose-normalized first dose AUCINF” value ([2]; first dose) was 56.7 µg·h/L/mg and the half-life ([2]; oral, mean first dose half-life, 48-hr sampling window, range 7.9 – 23.5 hr) was 13.9 h. The Cmax [2, 12] was 4070 ± 1920 ng/mL, the Cmax [2, 13] was 4660 ± 1160 ng/mL and the half-life ([2]; po, 600 mg, T1/2, 600 mg oral, C1D1 (n=4), first dose) was 16.4 ± 4.78 h. For the same molecule, the half-life ([2]; po, 600 mg, T1/2, 600 mg oral, C2D1 (n=4), steady-state) was 14.8 ± 5.94 h, the Tmax [2, 12] was 2 h and the Tmax [2, 13] was 5 ± 2.58 h. The Vd/F [2, 12] was 438 ± 146 L, the Vd/F [2, 13] was 229 ± 77.7 L and the Cmax [2, 14] was 5110 ± 1900 ng/mL. It also gave a Cmax [2, 15] of 5650 ng/mL, a half-life ([2]; po, 750 mg, T1/2, 750 mg oral, C1D1 (n=3), first dose) of 10.5 ± 4.35 h and a half-life ([2]; po, 750 mg, T1/2, 750 mg oral, C2D2 (n=l), steady-state) of 18.3 h. For the same molecule, the Tmax [2, 14] was 2 ± 1.7 h, the Tmax [2, 15] was 2 h and the Vd/F [2, 14] was 260 ± 121 L. The Vd/F [2, 15] was 312 L, the “time to reach 97% steady-state” value ([2]; once daily dosing) was 69.5 h and the “expected accumulation above first-dose” value ([2]; once daily dosing until steady-state) was 43%. The “increase of steady-state dose-normalized CMAX over Cycle 1” value ([2]; p=0.44) was 20%, the “start of apparent monophasic elimination post dose” value ([2]; single oral dose 600mg or 750mg with food) was 2 to 4 h and the “dose-normalized CMAX, mean” value ([2]; steady-state) was 8.16 µg/L/mg. The “dose-normalized steady-state AUCτ” value ([2]; steady-state) was 91.3 µg·h/L/mg, the “Blurred Vision, All Grades (Gr 1–3)” value [3, 16] was 4 (24) No. Patients (%) and the “Blurred Vision, Grade 1” value [3, 16] was 3 (18) No. Patients (%). For the same molecule, the “Blurred Vision, Grade 2” value [3, 16] was 1 (6) No. Patients (%), the “Blurred Vision, Grade 3” value [3, 16] was 0 (0) No. Patients (%) and the “Concentration Impairment, All Grades (Gr 1–3)” value [3, 16] was 14 (82) No. Patients (%). For the same molecule, the “Concentration Impairment, Grade 1” value [3, 16] was 9 (53) No. Patients (%), the “Concentration Impairment, Grade 2” value [3, 16] was 4 (24) No. Patients (%) and the “Concentration Impairment, Grade 3” value [3, 16] was 1 (6) No. Patients (%). The “Dizziness, All Grades (Gr 1–3)” value [3, 16] was 6 (35) No. Patients (%), the “Dizziness, Grade 1” value [3, 16] was 3 (18) No. Patients (%) and the “Dizziness, Grade 2” value [3, 16] was 1 (6) No. Patients (%). For the same molecule, the “Dizziness, Grade 3” value [3, 16] was 2 (12) No. Patients (%), the “Edema (limbs), All Grades (Gr 1–3)” value [3, 16] was 3 (18) No. Patients (%) and the “Edema (limbs), Grade 1” value [3, 16] was 2 (12) No. Patients (%). For the same molecule, the “Edema (limbs), Grade 2” value [3, 16] was 1 (6) No. Patients (%), the “Edema (limbs), Grade 3” value [3, 16] was 0 (0) No. Patients (%) and the “Fall, All Grades (Gr 1–3)” value [3, 16] was 3 (18) No. Patients (%). For the same molecule, the “Fall, Grade 1” value [3, 16] was 1 (6) No. Patients (%), the “Fall, Grade 2” value [3, 16] was 1 (6) No. Patients (%) and the “Fall, Grade 3” value [3, 16] was 1 (6) No. Patients (%). The “Fatigue, All Grades (Gr 1–3)” value [3, 16] was 11 (65) No. Patients (%), the “Fatigue, Grade 1” value [3, 16] was 3 (18) No. Patients (%) and the “Fatigue, Grade 2” value [3, 16] was 8 (47) No. Patients (%). The “Fatigue, Grade 3” value [3, 16] was 0 (0) No. Patients (%), the “Gait Disturbance, All Grades (Gr 1–3)” value [3, 16] was 3 (18) No. Patients (%) and the “Gait Disturbance, Grade 1” value [3, 16] was 3 (18) No. Patients (%). For the same molecule, the “Gait Disturbance, Grade 2” value [3, 16] was 0 (0) No. Patients (%), the “Gait Disturbance, Grade 3” value [3, 16] was 0 (0) No. Patients (%) and the “Hypotension, All Grades (Gr 1–3)” value [3, 16] was 4 (24) No. Patients (%). For the same molecule, the “Hypotension, Grade 1” value [3, 16] was 1 (6) No. Patients (%), the “Hypotension, Grade 2” value [3, 16] was 2 (12) No. Patients (%) and the “Hypotension, Grade 3” value [3, 16] was 1 (6) No. Patients (%). For the same molecule, the “Malaise, All Grades (Gr 1–3)” value [3, 16] was 3 (18) No. Patients (%), the “Malaise, Grade 1” value [3, 16] was 0 (0) No. Patients (%) and the “Malaise, Grade 2” value [3, 16] was 3 (18) No. Patients (%). For the same molecule, the “Malaise, Grade 3” value [3, 16] was 0 (0) No. Patients (%), the “Nausea, All Grades (Gr 1–3)” value [3, 16] was 9 (53) No. Patients (%) and the “Nausea, Grade 1” value [3, 16] was 7 (41) No. Patients (%). For the same molecule, the “Nausea, Grade 2” value [3, 16] was 0 (0) No. Patients (%), the “Nausea, Grade 3” value [3, 16] was 2 (12) No. Patients (%) and the “Presyncope, All Grades (Gr 1–3)” value [3, 16] was 3 (18) No. Patients (%). For the same molecule, the “Presyncope, Grade 1” value [3, 16] was 0 (0) No. Patients (%), the “Presyncope, Grade 2” value [3, 16] was 3 (18) No. Patients (%) and the “Presyncope, Grade 3” value [3, 16] was 0 (0) No. Patients (%). The “Tremor, All Grades (Gr 1–3)” value [3, 16] was 10 (59) No. Patients (%), the “Tremor, Grade 1” value [3, 16] was 9 (53) No. Patients (%) and the “Tremor, Grade 2” value [3, 16] was 1 (6) No. Patients (%). For the same molecule, the “Tremor, Grade 3” value [3, 16] was 0 (0) No. Patients (%), the “Vomiting, All Grades (Gr 1–3)” value [3, 16] was 3 (18) No. Patients (%) and the “Vomiting, Grade 1” value [3, 16] was 3 (18) No. Patients (%). The “Vomiting, Grade 2” value [3, 16] was 0 (0) No. Patients (%), the “Vomiting, Grade 3” value [3, 16] was 0 (0) No. Patients (%) and the “Grade 4 adverse events related to study treatment” value ([3]; in vivo) was “No Grade 4 adverse events related to the study treatment were reported”. The “number of Grade 3 adverse events” value ([3]; in vivo) was “nine”, the “Concentration impairment Grade 2 or higher” value ([3]; of 17 patients) was 5 patients and the “patients with CNS toxicities that contributed to treatment discontinuation” value ([3]; of 17 patients) was “nine”. For the same molecule, the diarrhea ([3]; patients receiving 750 mg once daily) was “not reported”, the tolerability ([3]; twice daily 450 mg or once daily 600/750 mg, without oral steroids) was “not generally well tolerated” and the “efficacy in in vivo models” value [4] was “effective”. The patients experiencing fatigue (patients with CRPC [5]) was 71%, the “patients with blurry vision” value (patients with CRPC [5]) was 33% and the patients with dizziness (patients with CRPC [5]) was 52%. For the same molecule, the “potency compared with AA” value [6] was “more potent than AA”, the “rate of significant PSA response (≥ 50% decrease in baseline serum PSA)” value ([7]; all 17 patients, after 12 weeks of seviteronel, PCWG2 criteria) was 6% and the “patients having documented PSA progression per PCWG2” value ([7]; of 17 patients) was 8 patients. The “minimal decline in PSA” value ([7]; one patient, pre-chemotherapy cohort, 750 mg once daily reduced to 450 mg once daily, after 11 weeks) was 15%.
